Measured values taken from ChEMBL document CHEMBL4004784, “Antioxidant Hydroanthraquinones from the Marine Algal-Derived Endophytic Fungus Talaromyces islandicus EN-501” (J Nat Prod, 2017).
≈ marks a conversion by molar mass, not a printed value. Calls of active or inactive are those of the source. No cut-off for these calls is given here.

Assays:
[1] = test system: A2780; experiment: Cytotoxicity against human A2780 cells after 72 hrs by MTT assay; assay type: functional, cell-based; conditions: A2780, 72 h
[2] = test system: Escherichia coli; experiment: Antimicrobial activity against Escherichia coli EMBLC-1 by XTT assay; assay type: functional
Summary of the method: (§1)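 Microplate assay on bacterial strains supplied by the Institute of Oceanology, Chinese Academy of Sciences, with chloramphenicol as the positive control.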

[3] = Cytotoxicity against human A2780cis cells after 72 hrs by MTT assay; assay type: functional, cell-based
[4] = test system: Staphylococcus aureus; experiment: Antimicrobial activity against Staphylococcus aureus EMBLC-2 by XTT assay; assay type: functional; summary of the method: as §1
[5] = Antioxidant activity assessed as DPPH radical scavenging activity; assay type: functional
Summary of the method: (§2)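 Radical scavenging of pure compounds against DPPH and ABTS radicals, run by previously published methods and reported as IC50 in μM. Positive controls were BHT for DPPH and ascorbic acid for ABTS.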

[6] = test system: Edwardsiella tarda; experiment: Antimicrobial activity against Edwardsiella tarda QDIO-2 by XTT assay; assay type: functional; summary of the method: as §1
[7] = Antioxidant activity assessed as ABTS radical scavenging activity; assay type: functional; summary of the method: as §2
[8] = test system: A2780cis; experiment: Cytotoxicity against human A2780cis cells at 100 uM after 72 hrs by MTT assay; assay type: functional, cell-based
[9] = test system: A2780; experiment: Cytotoxicity against human A2780 cells at 100 uM after 72 hrs by MTT assay; assay type: functional, cell-based

SMILES	IC50 [1]	MIC [2]	IC50 [3]	MIC [4]	IC50 [5]	MIC [6]	IC50 [7]	Activity [8]	Activity [9]
Cc1cc(O)c2c(c1O)[C@H](O)[C@H]1C[C@@H](O)CC[C@@H]1C2=O	> 10 µM	64 µg/mL (≈ 230 µM)	> 10 µM	4 µg/mL (≈ 14.4 µM)	12 µM	inactive	8.3 µM		
Cc1cc(C(C)(C)C)c(O)c(C(C)(C)C)c1 [BUTYLATED HYDROXYTOLUENE]					61 µM				
O=C1O[C@H]([C@@H](O)CO)C(O)=C1O [ASCORBIC ACID]							16 µM		
Cc1cc(O)c2c(c1O)[C@H](O)[C@H]1C[C@@H](O)C[C@H](O)[C@@H]1C2=O	> 10 µM	32 µg/mL (≈ 109 µM)	> 10 µM	4 µg/mL (≈ 13.6 µM)	52 µM	64 µg/mL (≈ 217 µM)	31 µM		
O=C(N[C@H](CO)[C@H](O)c1ccc([N+](=O)[O-])cc1)C(Cl)Cl [CHLORAMPHENICOL]		4 µg/mL (≈ 12.4 µM)		2 µg/mL (≈ 6.19 µM)		2 µg/mL (≈ 6.19 µM)			
O=C1c2c(O)cc(CO)c(O)c2[C@H](O)[C@H]2C[C@@H](O)CC[C@H]12		16 µg/mL (≈ 54.4 µM)		2 µg/mL (≈ 6.8 µM)	31 µM	32 µg/mL (≈ 109 µM)	19 µM	Active	Active
Cc1cc(O)c2c(c1O)[C@H](O)[C@H]1C[C@@H](O)C[C@@H](O)[C@@H]1C2=O	> 10 µM	32 µg/mL (≈ 109 µM)	> 10 µM	4 µg/mL (≈ 13.6 µM)	42 µM	64 µg/mL (≈ 217 µM)	34 µM		
CO[C@@H]1c2c(O)cc(C)c(O)c2C(=O)[C@@H]2C[C@H](O)C[C@H](O)[C@@H]12	> 10 µM	inactive	> 10 µM	8 µg/mL (≈ 25.9 µM)	30 µM	inactive	24 µM		
